Laboratory results taken from ChEMBL document CHEMBL1208778, “Synthesis and anti-cancer activity of chalcone linked imidazolones” (2010).

Assays:
Type in all cases: functional
[1] = tested on: A498; assay: Growth inhibition of human A498 cells
In short: (§1)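 Five-dose testing was run within the NCI (Bethesda) in vitro Anticancer Screen Program on a panel of 53 human tumour cell lines from nine cancer types. Growth inhibition is reported as GI50.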

[2] = tested on: MCF7; assay: Cell cycle arrest in human MCF7 cells assessed as accumulation at G1 phase at 10 uM after 24 hrs by FACS analysis
In short: (§2)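 MCF-7 breast carcinoma cells were exposed to 10 µM test compound for 24 h, with DMSO as the vehicle control. Cell-cycle distribution was read by FACS as the percentage of cells in G0, G1, S and G2/M.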

[3] = tested on: UACC-257; assay: Growth inhibition of human UACC257 cells
In short: (§3)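 Compounds that passed a preliminary screen were tested at five doses in the NCI (Bethesda) in vitro Anticancer Screen Program against a 53-line human tumour panel spanning leukemia, lung, colon, CNS, melanoma, ovarian, renal, prostate and breast. Growth inhibition is reported as GI50.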

[4] = tested on: SK-MEL-28; assay: Growth inhibition of human SK-MEL-28 cells; in short: as §1
[5] = tested on: HCT-15; assay: Growth inhibition of human HCT15 cells; in short: as §1
[6] = tested on: NCI/ADR-RES; assay: Growth inhibition of human NCI/ADR-RES cells; in short: as §1
[7] = tested on: NCI-H460; assay: Growth inhibition of human NCI-H460 cells; in short: as §1
[8] = tested on: A549; assay: Growth inhibition of human A549 cells; in short: as §1
[9] = tested on: 786-0; assay: Growth inhibition of human 786-0 cells; in short: as §1
[10] = tested on: MCF7; assay: Cell cycle arrest in human MCF7 cells assessed as accumulation at S phase at 10 uM after 24 hrs by FACS analysis; in short: as §2
[11] = tested on: UO-31; assay: Growth inhibition of human UO31 cells; in short: as §3
[12] = tested on: SK-MEL-2; assay: Growth inhibition of human SK-MEL-2 cells; in short: as §1
[13] = tested on: MDA-MB-231; assay: Growth inhibition of human MDA-MB-231 cells; in short: as §1
[14] = tested on: U-251; assay: Growth inhibition of human U251 cells; in short: as §3
[15] = Growth inhibition of human RPMI8266 cells; in short: as §1
[16] = tested on: HT-29; assay: Growth inhibition of human HT-29 cells; in short: as §1
[17] = tested on: MDA-MB-435; assay: Growth inhibition of human MDA-MB-435 cells; in short: as §1
[18] = tested on: OVCAR-3; assay: Growth inhibition of human OVCAR-3 cells; in short: as §1
[19] = tested on: MCF7; assay: Cell cycle arrest in human MCF7 cells assessed as accumulation at G0 phase at 10 uM after 24 hrs by FACS analysis; in short: as §2
[20] = tested on: SW-620; assay: Growth inhibition of human SW620 cells; in short: as §3
[21] = tested on: T47D; assay: Growth inhibition of human T47D cells; in short: as §3
[22] = tested on: LOX IMVI; assay: Growth inhibition of human LOXIMVI cells; in short: as §1
[23] = tested on: SN12C; assay: Growth inhibition of human SN12C cells; in short: as §3
[24] = tested on: KM12; assay: Growth inhibition of human KM12 cells; in short: as §1
[25] = tested on: MCF7; assay: Cell cycle arrest in human MCF7 cells assessed as accumulation at S phase at 30 uM after 24 hrs by FACS analysis
In short: (§4)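 MCF-7 cells were treated at 30 µM for 24 h alongside a DMSO control. Fractions in G0, G1, S and G2/M phases were measured by FACS, and values are means of three experiments.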

[26] = tested on: RXF 393; assay: Growth inhibition of human RXF393 cells; in short: as §1
[27] = tested on: HOP-62; assay: Growth inhibition of human HOP62 cells; in short: as §1
[28] = tested on: OVCAR-8; assay: Growth inhibition of human OVCAR8 cells; in short: as §1
[29] = tested on: NCI-H226; assay: Growth inhibition of human NCI-H226 cells; in short: as §1
[30] = tested on: HCC 2998; assay: Growth inhibition of human HCC2998 cells; in short: as §1
[31] = tested on: BT-549; assay: Growth inhibition of human BT549 cells; in short: as §1
[32] = tested on: OVCAR-4; assay: Growth inhibition of human OVCAR4 cells; in short: as §1
[33] = tested on: UACC-62; assay: Growth inhibition of human UACC62 cells; in short: as §3
[34] = tested on: SK-OV-3; assay: Growth inhibition of human SKOV3 cells; in short: as §3
[35] = tested on: M14; assay: Growth inhibition of human M14 cells; in short: as §1
[36] = tested on: ACHN; assay: Growth inhibition of human ACHN cells; in short: as §1
[37] = tested on: HCT-116; assay: Growth inhibition of human HCT116 cells; in short: as §1
[38] = tested on: SNB-75; assay: Growth inhibition of human SNB75 cells; in short: as §3
[39] = tested on: SK-MEL-5; assay: Growth inhibition of human SK-MEL-5 cells; in short: as §1
[40] = tested on: MCF7; assay: Growth inhibition of human MCF7 cells; in short: as §1
[41] = Growth inhibition of human Hs 578T cells; in short: as §1
[42] = tested on: COLO 205; assay: Growth inhibition of human COLO205 cells; in short: as §1
[43] = tested on: MCF7; assay: Cell cycle arrest in human MCF7 cells assessed as accumulation at G2/M phase at 30 uM after 24 hrs by FACS analysis; in short: as §4
[44] = tested on: MCF7; assay: Cell cycle arrest in human MCF7 cells assessed as accumulation at G2/M phase at 10 uM after 24 hrs by FACS analysis; in short: as §2
[45] = tested on: SF-539; assay: Growth inhibition of human SF539 cells; in short: as §1
[46] = tested on: HOP-92; assay: Growth inhibition of human HOP92 cells; in short: as §1
[47] = tested on: MCF7; assay: Cell cycle arrest in human MCF7 cells assessed as accumulation at G0 phase at 30 uM after 24 hrs by FACS analysis; in short: as §4
[48] = tested on: PC-3; assay: Growth inhibition of human PC3 cells; in short: as §1
[49] = tested on: MCF7; assay: Cell cycle arrest in human MCF7 cells assessed as accumulation at G1 phase at 30 uM after 24 hrs by FACS analysis; in short: as §4
[50] = tested on: CAKI-1; assay: Growth inhibition of human Caki1 cells; in short: as §1
[51] = tested on: SF-295; assay: Growth inhibition of human SF295 cells; in short: as §1
[52] = tested on: K562; assay: Growth inhibition of human K562 cells; in short: as §1
[53] = tested on: EKVX; assay: Growth inhibition of human EKVX cells; in short: as §1
[54] = tested on: NCI-H23; assay: Growth inhibition of human NCI-H23 cells; in short: as §1
[55] = tested on: OVCAR-5; assay: Growth inhibition of human OVCAR5 cells; in short: as §1
[56] = tested on: Malme-3M; assay: Growth inhibition of human MALME-3M cells; in short: as §1
[57] = tested on: SNB-19; assay: Growth inhibition of human SNB19 cells; in short: as §3
[58] = tested on: NCI-H322M; assay: Growth inhibition of human NCI-H322M cells; in short: as §1
[59] = tested on: SF-268; assay: Growth inhibition of human SF268 cells; in short: as §1
[60] = tested on: NCI-H522; assay: Growth inhibition of human NCI-H522 cells; in short: as §1
[61] = tested on: TK-10; assay: Growth inhibition of human TK10 cells; in short: as §3

## O=C(/C=C/c1cccc(O)c1)c1cccc(-n2cc(-c3ccccc3)[nH]c2=O)c1
[1]
  GI50: 14.3 µM
[2]
  Activity: 57.26%
[3]
  GI50: 7.68 µM
[4]
  GI50: 5.63 µM
[5]
  GI50: 3100 nM
[6]
  GI50: 3730 nM
[7]
  GI50: 2490 nM
[8]
  GI50: 3.89 µM
[9]
  GI50: 2980 nM
[10]
  Activity: 18.48%
[11]
  GI50: 2160 nM
[12]
  GI50: 8.26 µM
[13]
  GI50: 3.86 µM
[14]
  GI50: 1610 nM
[15]
  GI50: 2150 nM
[16]
  GI50: 3330 nM
[17]
  GI50: 3120 nM
[18]
  GI50: 3080 nM
[19]
  Activity: 2.1%
[20]
  GI50: 2410 nM
[21]
  GI50: 4.24 µM
[22]
  GI50: 1850 nM
[23]
  GI50: 3140 nM
[24]
  GI50: 1830 nM
[25]
  Activity: 17.21%
[26]
  GI50: 1890 nM
[27]
  GI50: 6.93 µM
[28]
  GI50: 2800 nM
[29]
  GI50: 24.8 µM
[30]
  GI50: 4.09 µM
[31]
  GI50: 9.32 µM
[32]
  GI50: 5.3 µM
[33]
  GI50: 3650 nM
[34]
  GI50: 11.1 µM
[35]
  GI50: 4.53 µM
[36]
  GI50: 2760 nM
[37]
  GI50: 3020 nM
[38]
  GI50: 12.1 µM
[39]
  GI50: 3180 nM
[40]
  GI50: 2470 nM
[41]
  GI50: 6.14 µM
[42]
  GI50: 2010 nM
[43]
  Activity: 17.8%
[44]
  Activity: 22.16%
[45]
  GI50: 1980 nM
[46]
  GI50: 5.04 µM
[47]
  Activity: 11.07%
[48]
  GI50: 2820 nM
[49]
  Activity: 53.92%
[50]
  GI50: 13.3 µM
[51]
  GI50: 18.2 µM
[52]
  GI50: 3350 nM
[53]
  GI50: 15.6 µM
[54]
  GI50: 3.35 µM
[55]
  GI50: 5.44 µM
[56]
  GI50: 6.21 µM
[57]
  GI50: 10.9 µM
[58]
  GI50: 10.6 µM
[59]
  GI50: 4.53 µM

## O=C(/C=C/c1cccc(O)c1)c1cccc(-n2cc(-c3ccc(Cl)cc3)[nH]c2=O)c1
[1]
  GI50: 3.71 µM
[2]
  Activity: 59.35%
[3]
  GI50: 4.07 µM
[4]
  GI50: 3.64 µM
[5]
  GI50: 2330 nM
[6]
  GI50: 2200 nM
[7]
  GI50: 2410 nM
[8]
  GI50: 3.55 µM
[9]
  GI50: 1570 nM
[10]
  Activity: 13.92%
[11]
  GI50: 550 nM
[12]
  GI50: 2.07 µM
[13]
  GI50: 3.35 µM
[14]
  GI50: 580 nM
[15]
  GI50: 1550 nM
[16]
  GI50: 1900 nM
[17]
  GI50: 2060 nM
[60]
  GI50: 1650 nM
[18]
  GI50: 1560 nM
[19]
  Activity: 3.1%
[20]
  GI50: 1620 nM
[21]
  GI50: 1.92 µM
[22]
  GI50: 1570 nM
[23]
  GI50: 1950 nM
[24]
  GI50: 1340 nM
[25]
  Activity: 13.7%
[26]
  GI50: 1510 nM
[27]
  GI50: 2.36 µM
[28]
  GI50: 990 nM
[29]
  GI50: 2.31 µM
[30]
  GI50: 13.7 µM
[31]
  GI50: 1.45 µM
[32]
  GI50: 2.21 µM
[33]
  GI50: 1850 nM
[34]
  GI50: 4.21 µM
[35]
  GI50: 2.01 µM
[36]
  GI50: 1840 nM
[37]
  GI50: 1230 nM
[38]
  GI50: 1.46 µM
[39]
  GI50: 1530 nM
[40]
  GI50: 1270 nM
[41]
  GI50: 4 µM
[42]
  GI50: 2290 nM
[43]
  Activity: 10.8%
[44]
  Activity: 23.63%
[45]
  GI50: 1680 nM
[46]
  GI50: 1.6 µM
[47]
  Activity: 17.17%
[49]
  Activity: 58.33%
[61]
  GI50: 2830 nM
[50]
  GI50: 1.72 µM
[51]
  GI50: 1.79 µM
[52]
  GI50: 400 nM
[53]
  GI50: 2.4 µM
[54]
  GI50: 2.78 µM
[55]
  GI50: 2.19 µM
[56]
  GI50: 1.83 µM
[57]
  GI50: 1.92 µM
[58]
  GI50: 2.52 µM
[59]
  GI50: 1.78 µM
